Data as given in ChEMBL document CHEMBL1148356, “Synthesis and biological evaluation of 3-heterocyclyl-7,8,9,10-tetrahydro-(7,10-ethano)-1,2,4-triazolo[3,4-a]phthalazines and analogues as subtype-selective inverse agonists for the GABA(A)alpha5 benzodiazepine binding site” (J Med Chem, 2004).

Experiments:
[1] = molecular target: T1, GABA-A receptor; alpha-1/beta-3/gamma-2 (Homo sapiens, UniProt P14867+P18507+P28472); assay: Binding affinity towards human alpha-1-beta-3-gamma-2 GABA-A receptor using [3H]Ro-151788 expressed in L(tk-) cells; format: cell-based
T1 sequence (P14867 whole entry): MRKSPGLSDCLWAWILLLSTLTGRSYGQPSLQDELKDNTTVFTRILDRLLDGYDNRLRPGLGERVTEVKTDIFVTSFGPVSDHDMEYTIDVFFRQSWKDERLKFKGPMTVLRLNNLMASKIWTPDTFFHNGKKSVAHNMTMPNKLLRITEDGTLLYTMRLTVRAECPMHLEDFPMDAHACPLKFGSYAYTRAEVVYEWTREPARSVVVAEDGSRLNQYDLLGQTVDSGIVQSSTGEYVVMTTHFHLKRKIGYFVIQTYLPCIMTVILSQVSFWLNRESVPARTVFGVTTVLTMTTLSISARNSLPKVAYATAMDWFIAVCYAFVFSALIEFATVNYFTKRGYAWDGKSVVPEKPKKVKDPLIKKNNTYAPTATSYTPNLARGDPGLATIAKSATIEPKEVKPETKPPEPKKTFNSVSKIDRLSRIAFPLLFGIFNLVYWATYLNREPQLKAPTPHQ
T1 sequence (P18507 whole entry): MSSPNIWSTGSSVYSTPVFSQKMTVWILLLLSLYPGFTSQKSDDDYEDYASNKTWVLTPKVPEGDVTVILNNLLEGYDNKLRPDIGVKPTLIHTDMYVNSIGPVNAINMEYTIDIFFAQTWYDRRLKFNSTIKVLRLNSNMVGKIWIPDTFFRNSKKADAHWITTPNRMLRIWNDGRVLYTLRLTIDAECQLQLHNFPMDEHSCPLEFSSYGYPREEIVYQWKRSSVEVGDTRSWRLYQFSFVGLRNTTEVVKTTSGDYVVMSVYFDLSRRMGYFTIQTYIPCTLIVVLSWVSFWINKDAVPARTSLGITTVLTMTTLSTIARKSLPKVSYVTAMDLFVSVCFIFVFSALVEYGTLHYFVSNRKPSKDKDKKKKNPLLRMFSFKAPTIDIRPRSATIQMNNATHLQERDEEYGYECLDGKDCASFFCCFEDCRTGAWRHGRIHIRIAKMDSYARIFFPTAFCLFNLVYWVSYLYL
T1 sequence (P28472 whole entry): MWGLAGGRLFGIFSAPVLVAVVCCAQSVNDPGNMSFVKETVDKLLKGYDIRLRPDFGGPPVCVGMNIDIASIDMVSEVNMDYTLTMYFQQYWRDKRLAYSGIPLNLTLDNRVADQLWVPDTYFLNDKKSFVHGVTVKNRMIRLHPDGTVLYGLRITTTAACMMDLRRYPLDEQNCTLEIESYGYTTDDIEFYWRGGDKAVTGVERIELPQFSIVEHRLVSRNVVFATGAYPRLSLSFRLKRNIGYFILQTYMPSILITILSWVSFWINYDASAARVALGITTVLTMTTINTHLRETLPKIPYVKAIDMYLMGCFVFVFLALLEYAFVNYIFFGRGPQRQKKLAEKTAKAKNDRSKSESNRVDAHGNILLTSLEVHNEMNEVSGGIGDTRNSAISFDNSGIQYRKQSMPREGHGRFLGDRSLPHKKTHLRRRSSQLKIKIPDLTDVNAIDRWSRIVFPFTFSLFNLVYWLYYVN

[2] = molecular target: T2, GABA-A receptor; alpha-5/beta-3/gamma-2 (Homo sapiens, UniProt P18507+P28472+P31644); assay: Effective concentration against human Alpha-5-beta-3-gamma-2 GABA-A receptor was determined; format: functional
T2 sequence (P18507 whole entry): T1 sequence (P18507 whole entry)
T2 sequence (P28472 whole entry): T1 sequence (P28472 whole entry)
T2 sequence (P31644 whole entry): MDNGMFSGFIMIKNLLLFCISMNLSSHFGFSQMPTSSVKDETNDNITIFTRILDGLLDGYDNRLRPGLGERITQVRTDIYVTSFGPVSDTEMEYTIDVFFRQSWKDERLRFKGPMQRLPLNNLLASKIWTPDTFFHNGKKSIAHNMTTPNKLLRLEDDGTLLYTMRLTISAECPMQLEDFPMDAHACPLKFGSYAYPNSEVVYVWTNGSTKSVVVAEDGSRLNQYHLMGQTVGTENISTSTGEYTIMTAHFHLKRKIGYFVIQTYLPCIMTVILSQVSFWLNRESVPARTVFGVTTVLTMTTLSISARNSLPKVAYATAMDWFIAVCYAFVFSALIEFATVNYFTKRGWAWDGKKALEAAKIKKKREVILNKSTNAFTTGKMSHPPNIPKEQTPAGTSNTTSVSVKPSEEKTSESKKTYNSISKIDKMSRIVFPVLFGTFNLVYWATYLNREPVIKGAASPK
Procedure, shortened: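 Whole-cell patch clamp was run on Ltk- cells stably expressing human α5β3γ2s. Bath solution was NaCl/NaHCO3/glucose buffer, pH 7.2. Pipettes held 130 mM CsCl, 10 mM EGTA, 3 mM Mg-ATP, pH 7.3. Drug was applied by double-barreled pipette with an EC20 GABA concentration, and concentration–response data were fitted to a Hill equation for EC50. Values are mean ± SEM of at least five fitted curves, with at least five cells per point.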

[3] = molecular target: GABA-A receptor; alpha-2/beta-3/gamma-2 (Homo sapiens) (UniProt P18507+P28472+P47869); assay: Percent maximum change in electrophysiological response in Xenopus oocytes expressing alpha-2-beta-3-gamma-2 GABA-A receptor; format: functional, cell-based; details: Oocyte
Procedure, shortened: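 Two-electrode voltage clamp on Xenopus oocytes injected with human GABA-A subunit cDNAs, 24-72 h expression, perfused with modified Barth's medium at pH 7.5, clamped between -40 and -70 mV. The GABA EC20 was titrated against a 3 mM GABA maximum. […] Result is % change of control current, mean ± SE of ≥4 oocytes.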

[4] = molecular target: T2, GABA-A receptor; alpha-5/beta-3/gamma-2; assay: Binding affinity towards human alpha-5-beta-3-gamma-2 GABA-A receptor using [3H]Ro-151788 expressed in L(tk-) cells; format: cell-based
[5] = molecular target: GABA A receptor alpha-4/beta-3/gamma-2 (Homo sapiens, UniProt P18507+P28472+P48169); assay: Inhibition of [3H]-Ro-15-1788 binding to human alpha-4-beta-3-gamma-2 GABA-A receptor expressed in L(tk-) cells; format: cell-based
Chain of GABA A receptor alpha-4/beta-3/gamma-2 (P48169 whole entry, one chain of several): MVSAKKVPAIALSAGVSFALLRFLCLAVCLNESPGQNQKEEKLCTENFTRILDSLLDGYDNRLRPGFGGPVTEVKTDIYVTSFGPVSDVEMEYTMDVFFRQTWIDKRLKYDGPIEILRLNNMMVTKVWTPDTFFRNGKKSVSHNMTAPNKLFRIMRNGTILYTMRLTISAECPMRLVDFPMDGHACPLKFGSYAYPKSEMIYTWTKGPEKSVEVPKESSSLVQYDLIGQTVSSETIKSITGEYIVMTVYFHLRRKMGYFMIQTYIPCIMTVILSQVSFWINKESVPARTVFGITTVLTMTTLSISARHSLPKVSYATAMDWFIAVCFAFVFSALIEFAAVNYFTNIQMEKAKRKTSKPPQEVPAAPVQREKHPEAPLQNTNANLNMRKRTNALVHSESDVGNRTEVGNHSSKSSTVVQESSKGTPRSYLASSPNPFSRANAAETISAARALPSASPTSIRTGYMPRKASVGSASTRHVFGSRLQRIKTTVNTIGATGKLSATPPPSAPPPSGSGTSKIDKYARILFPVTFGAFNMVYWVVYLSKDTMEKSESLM

Work on `Cc1cc(-c2nnc3c4ccccc4c(OCc4ccccn4)nn23)no1` yielded a Ki [1] of 1.4 nM, an EC50 [2] of 2.5 nM and an Efficacy [3] of -7%. It also gave a Ki [4] of 0.8 nM and a Ki [5] of 244 nM.
